Series [1] relates to Rattus norvegicus. Put plainly: In vivo antagonist activity at glucocorticoid receptor in Sprague-Dawley rat assessed as reduction in cortisone-induced plasma glucose levels at 30 mg/kg, po bid via gavage for 6 days pretreated for 12 hrs followed by cortisone 21-acetate treatment measured 24 hrs after last cortisone 21-acetate treatment. Type of series: functional, organism-based. In short, it runs like this: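 Male Sprague Dawley rats (200-250g), 3-day vehicle baseline, groups of eight. Compound as suspension in DMSO:Tween 80:0.5% HPMC 10:0.1:89.9, oral gavage twice daily for 6 days; cortisone 21-acetate 30mg/kg s.c. daily in 1% methylcellulose. Tail-vein blood 24 h after last cortisone (12 h after last compound); glucose by clinical reagent, insulin by ultrasensitive rat ELISA.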

Series [2] concerns the target Cytochrome P450 2C9 (Homo sapiens, UniProt P11712). Put plainly: Time-dependent inhibition of CYP2C9 (unknown origin). It counts as ADME.
Series [3] has as its target T1, estrogen receptor (Homo sapiens, UniProt P03372).
T1 sequence (P03372 whole entry): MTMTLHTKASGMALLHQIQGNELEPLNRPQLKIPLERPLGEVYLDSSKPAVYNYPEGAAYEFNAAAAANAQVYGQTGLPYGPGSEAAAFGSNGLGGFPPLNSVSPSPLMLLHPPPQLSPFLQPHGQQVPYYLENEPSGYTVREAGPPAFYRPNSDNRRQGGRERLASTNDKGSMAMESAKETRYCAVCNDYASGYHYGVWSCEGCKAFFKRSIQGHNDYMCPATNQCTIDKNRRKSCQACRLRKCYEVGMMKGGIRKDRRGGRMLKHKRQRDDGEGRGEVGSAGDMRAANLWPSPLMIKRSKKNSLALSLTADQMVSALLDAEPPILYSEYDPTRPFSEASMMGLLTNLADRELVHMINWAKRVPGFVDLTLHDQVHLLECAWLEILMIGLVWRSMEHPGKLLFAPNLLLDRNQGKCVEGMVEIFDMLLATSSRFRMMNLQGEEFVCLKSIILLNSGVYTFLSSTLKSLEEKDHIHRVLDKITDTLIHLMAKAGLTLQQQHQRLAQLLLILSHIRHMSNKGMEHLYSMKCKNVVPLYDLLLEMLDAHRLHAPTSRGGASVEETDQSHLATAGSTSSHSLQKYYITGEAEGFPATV
Put plainly: Inhibition of radioligand binding to estrogen receptor (unknown origin) at 1 uM relative to control.

In series [4] the target is T2, Cytochrome P450 2B6 (Homo sapiens, UniProt P20813).
T2 sequence (P20813 whole entry): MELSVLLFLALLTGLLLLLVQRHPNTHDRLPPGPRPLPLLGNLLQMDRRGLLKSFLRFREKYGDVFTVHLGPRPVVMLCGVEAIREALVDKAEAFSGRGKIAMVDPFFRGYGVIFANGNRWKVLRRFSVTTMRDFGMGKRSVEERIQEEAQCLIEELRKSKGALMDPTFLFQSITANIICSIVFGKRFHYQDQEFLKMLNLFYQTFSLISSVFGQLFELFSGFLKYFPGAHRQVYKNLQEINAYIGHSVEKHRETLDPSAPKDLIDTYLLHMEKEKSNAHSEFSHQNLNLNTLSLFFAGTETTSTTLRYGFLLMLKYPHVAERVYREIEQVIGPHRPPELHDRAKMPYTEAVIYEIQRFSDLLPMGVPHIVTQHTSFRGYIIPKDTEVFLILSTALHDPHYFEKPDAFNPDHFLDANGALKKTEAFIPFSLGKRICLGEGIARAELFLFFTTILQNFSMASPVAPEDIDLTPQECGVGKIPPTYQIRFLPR
Put plainly: Time-dependent inhibition of CYP2B6 (unknown origin). Type of series: ADME.

In series [5] the target is T3, Cytochrome P450 1A2 (Homo sapiens, UniProt P05177).
T3 sequence (P05177 whole entry): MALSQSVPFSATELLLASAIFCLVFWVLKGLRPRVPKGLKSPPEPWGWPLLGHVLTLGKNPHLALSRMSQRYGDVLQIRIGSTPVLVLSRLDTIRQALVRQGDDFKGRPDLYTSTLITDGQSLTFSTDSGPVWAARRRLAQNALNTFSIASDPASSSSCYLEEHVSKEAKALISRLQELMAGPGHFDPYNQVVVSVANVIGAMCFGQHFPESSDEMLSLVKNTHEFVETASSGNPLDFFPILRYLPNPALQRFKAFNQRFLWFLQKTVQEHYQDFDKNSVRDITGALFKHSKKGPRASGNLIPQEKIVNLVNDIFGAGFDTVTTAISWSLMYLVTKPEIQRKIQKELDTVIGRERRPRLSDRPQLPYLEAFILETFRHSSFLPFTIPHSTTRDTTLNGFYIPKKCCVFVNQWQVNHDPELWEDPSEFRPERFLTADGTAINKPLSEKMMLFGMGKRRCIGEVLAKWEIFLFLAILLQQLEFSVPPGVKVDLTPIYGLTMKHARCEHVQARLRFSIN
Nature of the series: Inhibition of CYP1A2 (unknown origin). Type of series: ADME.

Series [6] deals with T4, Cytochrome P450 2C19 (Homo sapiens, UniProt P33261). Nature of the series: Time-dependent inhibition of CYP2C19 (unknown origin). Type of series: ADME.
T4 sequence (P33261 whole entry): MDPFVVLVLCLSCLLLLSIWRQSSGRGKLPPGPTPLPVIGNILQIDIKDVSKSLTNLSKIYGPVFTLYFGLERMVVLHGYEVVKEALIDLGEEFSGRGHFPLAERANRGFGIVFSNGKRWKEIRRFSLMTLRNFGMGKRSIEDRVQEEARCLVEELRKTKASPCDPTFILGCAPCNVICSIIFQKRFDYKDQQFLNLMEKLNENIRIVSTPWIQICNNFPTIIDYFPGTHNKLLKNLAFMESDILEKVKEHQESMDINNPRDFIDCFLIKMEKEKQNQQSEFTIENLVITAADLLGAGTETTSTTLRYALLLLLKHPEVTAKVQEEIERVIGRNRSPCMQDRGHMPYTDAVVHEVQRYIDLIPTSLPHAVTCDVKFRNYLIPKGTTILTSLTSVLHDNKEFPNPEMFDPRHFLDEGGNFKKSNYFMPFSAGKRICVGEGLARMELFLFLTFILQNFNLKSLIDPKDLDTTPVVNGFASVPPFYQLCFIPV
A short description of series [7]: Cmax in Sprague-Dawley CD-1 rat plasma at 3 mg/kg, po administered as cassette dose via gavage measured up to 24 hrs by LC/MS analysis. It counts as ADME, organism-based. Details: dose 3 mg/kg, route oral. In short, it runs like this:
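Three male Sprague Dawley CD-1 rats (220-250g) with jugular vein catheters; three test compounds plus a reference dosed together by oral gavage, 3mg/kg each, in DMSO:0.5% methylcellulose 10:90 (0.6mg/mL per compound), 5mL/kg. Plasma sampled pre-dose and at 0.25, 0.5, 1, 2, 4, 6, 8, 24 h; LC/MS.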

Series [8] can be described thus: Protein binding in monkey plasma. It counts as ADME, cell-free, Macaca mulatta. To be noted: rhesus monkey, read-out: PPB (converted).
Series [9] has as its target Cytochrome P450 3A5 (Homo sapiens, UniProt P20815). Nature of the series: Inhibition of CYP3A5 (unknown origin). Type of series: ADME.
Series [10] deals with T4, Cytochrome P450 2C19. Put plainly: Inhibition of CYP2C19 (unknown origin). It counts as ADME.
Series [11] addresses Cytochrome P450 2D6 (Homo sapiens, UniProt P10635). Nature of the series: Time-dependent inhibition of CYP2D6 (unknown origin). It counts as ADME.

The values that follow come from ChEMBL document CHEMBL4049426, “Identification of the Clinical Candidate (R)-(1-(4-Fluorophenyl)-6-((1-methyl-1H-pyrazol-4-yl)sulfonyl)-4,4a,5,6,7,8-hexahydro-1H-pyrazolo[3,4-g]isoquinolin-4a-yl)(4-(trifluoromethyl)pyridin-2-yl)methanone (CORT125134): A Selective Glucocorticoid Receptor (GR) Antagonist” (J Med Chem, 2017).

The source made the active and inactive calls. The calls are words filed in the database; no cut-off is given here.

One may read the inhibition as the change of the read-out against control, counted positive when it falls. In general, IC50 refers to the concentration needed to halve the response being measured. In general, Cmax refers to the maximum level reached in the sampled fluid or tissue.

Sequence of Cytochrome P450 2C9 (P11712 whole entry): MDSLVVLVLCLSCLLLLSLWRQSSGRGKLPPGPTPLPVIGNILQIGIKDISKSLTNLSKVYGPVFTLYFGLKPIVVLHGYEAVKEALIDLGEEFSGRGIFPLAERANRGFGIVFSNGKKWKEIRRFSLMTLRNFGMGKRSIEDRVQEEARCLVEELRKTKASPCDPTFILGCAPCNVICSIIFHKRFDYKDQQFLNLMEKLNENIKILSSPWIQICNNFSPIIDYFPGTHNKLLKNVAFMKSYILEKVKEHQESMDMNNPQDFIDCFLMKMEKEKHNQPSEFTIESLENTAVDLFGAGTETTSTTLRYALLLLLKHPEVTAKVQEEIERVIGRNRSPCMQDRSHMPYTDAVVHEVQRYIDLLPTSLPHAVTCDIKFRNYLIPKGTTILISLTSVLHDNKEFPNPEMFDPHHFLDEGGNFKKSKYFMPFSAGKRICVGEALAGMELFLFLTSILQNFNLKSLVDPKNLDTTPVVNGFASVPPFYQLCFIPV
Sequence of Cytochrome P450 3A5 (P20815 whole entry): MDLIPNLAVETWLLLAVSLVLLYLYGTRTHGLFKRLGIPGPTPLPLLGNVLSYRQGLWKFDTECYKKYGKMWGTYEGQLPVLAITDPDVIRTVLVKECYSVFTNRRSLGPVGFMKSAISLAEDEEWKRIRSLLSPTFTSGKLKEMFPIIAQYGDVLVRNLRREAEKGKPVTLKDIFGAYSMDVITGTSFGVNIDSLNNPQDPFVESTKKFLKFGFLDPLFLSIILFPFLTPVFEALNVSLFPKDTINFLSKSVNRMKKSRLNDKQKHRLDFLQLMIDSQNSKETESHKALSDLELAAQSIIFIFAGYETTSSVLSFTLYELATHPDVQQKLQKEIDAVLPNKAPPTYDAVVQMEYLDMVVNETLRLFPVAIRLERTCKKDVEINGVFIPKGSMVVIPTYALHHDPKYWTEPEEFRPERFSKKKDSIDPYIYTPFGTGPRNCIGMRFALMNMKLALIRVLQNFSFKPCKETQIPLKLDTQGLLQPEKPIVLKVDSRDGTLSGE
Sequence of Cytochrome P450 2D6 (P10635 whole entry): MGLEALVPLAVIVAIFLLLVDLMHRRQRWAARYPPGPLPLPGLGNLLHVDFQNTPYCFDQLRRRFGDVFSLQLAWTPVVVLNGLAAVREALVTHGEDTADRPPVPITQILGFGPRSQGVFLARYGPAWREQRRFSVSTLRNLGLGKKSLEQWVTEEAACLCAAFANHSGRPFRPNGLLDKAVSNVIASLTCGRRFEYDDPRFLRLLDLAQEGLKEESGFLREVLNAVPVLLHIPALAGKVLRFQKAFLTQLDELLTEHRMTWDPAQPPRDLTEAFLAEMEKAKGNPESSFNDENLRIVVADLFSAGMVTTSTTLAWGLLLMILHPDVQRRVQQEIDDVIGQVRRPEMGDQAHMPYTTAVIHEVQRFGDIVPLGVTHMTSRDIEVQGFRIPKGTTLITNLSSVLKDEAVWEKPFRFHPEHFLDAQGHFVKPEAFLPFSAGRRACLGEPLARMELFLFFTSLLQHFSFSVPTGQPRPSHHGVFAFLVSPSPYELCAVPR

`Cn1cc(S(=O)(=O)N2CCC3=Cc4c(cnn4-c4ccc(F)cc4)C[C@]3(C(=O)c3cc(C(F)(F)F)ccn3)C2)cn1` [RELACORILANT]: the inhibition entry in series [1] is “Active”. Moreover, the TDI result in [2], in series [4], in series [6] and in series [11] was “Not Active” throughout. The compound further showed an inhibition at 1 µM in series [3] of under 10%. For the same compound, the IC50 was over 10 µM in series [5], 4.9 µM in [9] and 8 µM in [10]. In addition, the Cmax in [7] was 262 ng/mL. Besides, the fraction unbound in series [8] was 0.011.
